Screens (PubChem BioAssay)
Bim-Mcl-1: inhibitors of Bim-Mcl-1 interaction, human. actives 0.1% (n = 190,000). Bead-based flow cytometry, Bim peptide-Mcl-1 binding. AID 1009. inhibition, % at 10 µM; in the data active means inhibition above about 40%;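 further: 0% = no compound tracer wells and 100% = peptide blocker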
Mcl1-Bid inh: Mcl-1/Bid interaction inhibition | TR-FRET Mcl-1/Bid-Dy647 peptide binding, 1536-well | actives 0.97% (n = 220,000) | inhibition, % at 21.7 µM;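 active means compounds that cut the binding signal by more than half at the single screening dose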;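 further: His-tagged Mcl-1 with europium anti-His antibody binding Bid BH3 peptide; 0% = Mcl-1 plus peptide wells and 100% = peptide-only wells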
Calb biofilm kill: mixture kills Candida albicans biofilm cells | C. albicans biofilm persisters + clotrimazole, fluorescence viability; primary screen in compound mixtures of four per well | inhibition, % at 7.6 µM | actives 0.02% (n = 120,000) | AID 1242;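 active means inhibition above 30.3% in the primary screen of four-compound pools, then above 30% when the compound was retested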;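 further: compounds exposed to preformed 24 h biofilms for 48 h; 0% = untreated biofilm control and 100% = clotrimazole plus chlorhexidine kill blank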
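Assay system: C. albicans biofilms / Medium: RPMI/MOPS medium, pH 7.0 / Schedule: biofilm formation 24 h, compound exposure 48 h, 37 °C / Measured by: Alamar Blue fluorescence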
Hck Nef HTS: blocks Nef-activated human Hck kinase | P08631 | Recombinant Hck-YEEI plus Nef, Z-Lyte FRET kinase assay | inhibition, % at 20 µM | actives 0.68% (n = 220,000) | AID 463187;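 active means Hck-Nef kinase inhibition above about 50%, limit read from the data; inactive means inhibition below that limit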;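 further: 0% = DMSO with Hck plus Nef and 100% = Hck alone without Nef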
Mcl1 Noxa PPI: Mcl-1/Noxa interaction inhibition. inhibition, % at 21.7 µM. actives 1.5% (n = 220,000). TR-FRET Mcl-1/Noxa peptide binding, 2 h. Q07820;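 active means compounds that cut the protein-peptide binding signal by more than 50% relative to plate controls in a single-dose test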;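 further: His-tagged Mcl-1 with rhodamine Noxa BH3 peptide and terbium anti-His antibody; 0% = Mcl-1 plus Noxa peptide wells and 100% = peptide-only wells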
14-3-3 Bad inh: disrupts binding of bovine 14-3-3 zeta to phospho-Bad peptide | TR-FRET 14-3-3zeta/Dy647-pBad peptide displacement, 1 h | inhibition, % at 21.7 µM | actives 0.71% (n = 220,000);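 active means inhibition above about 70%, limit read from the data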;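 further: 0% = full 14-3-3 plus peptide FRET controls and 100% = background without 14-3-3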
Target sequence (P63103 whole entry, looked up): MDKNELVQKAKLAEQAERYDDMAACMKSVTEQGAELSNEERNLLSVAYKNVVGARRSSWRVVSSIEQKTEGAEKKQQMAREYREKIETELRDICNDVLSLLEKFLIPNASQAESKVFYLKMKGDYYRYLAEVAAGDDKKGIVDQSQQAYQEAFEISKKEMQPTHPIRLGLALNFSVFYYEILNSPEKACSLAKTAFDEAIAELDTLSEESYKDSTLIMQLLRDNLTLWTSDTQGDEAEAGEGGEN
Hck Nef conf: Hck-Nef kinase inhibition, confirmation; shares compounds with Hck Nef HTS; Recombinant Hck-YEEI:Nef, Z-Lyte FRET kinase assay; calls only at 10 µM; actives 28% (n = 1,300); AID 463188;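 active means average inhibition of at least 50%, with Z-scores no higher than 3 in both the phospho-tyrosine peptide and fluorescence counterscreens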
Starred values were filed as active, the others as inactive; i = inactive; x = not tested or not shown; + = active, no number; [ ] = dose if it differs, or a comment. This is a sample that favours compounds with a hit; in the whole collection about 3.2% have one here.

SMILES	Bim-Mcl-1	Mcl1-Bid inh	Calb biofilm kill	Hck Nef HTS	Mcl1 Noxa PPI	14-3-3 Bad inh	Hck Nef conf
CCOc1ccc(C(=O)Nc2ccc(-c3nc4ccccc4[nH]3)cc2)cc1[N+](=O)[O-]	-7.0	55.2*	16.0	77.6*	58.1*	65.9	+
CNC(=S)Nc1ccc(Nc2ccccc2)cc1	-4.0	-146.7	x	1.8	0.1	-2.6	x
Clc1ccc(Cn2ncc3c(N4CCCC4)ncnc32)cc1	1.0	3.9	x	6.8	7.2	-0.7	x
Nc1cc([N+](=O)[O-])ccc1Nc1ccccc1	0.0	-33.5	5.1	82.2*	27.3	-7.2	i
O=C(Nc1cccc(-c2cn3cccnc3n2)c1)c1ccc2c(c1)OCO2	-1.0	41.2	x	6.8	57.0*	7.7	x
COc1ccc(/C=N/Nc2ccc([N+](=O)[O-])cc2)cc1Cn1cc([N+](=O)[O-])cn1	-4.0	58.3*	x	2.3	72.0*	-12.1	x
O=[N+]([O-])c1cn(Cc2ccc(Cl)cc2)cn1	0.0	-14.6	x	0.7	-0.3	16.2	x
O=S(=O)(O)c1cccc(N=Nc2c(O)ccc3ccccc23)c1	x	-36.1	7.4	85.3*	23.6	1.7	+
O=C(c1cnn(C(=O)c2cccc(S(=O)(=O)N3CCOCC3)c2)c1)c1ccccc1O	2.0	-12.9	7.6	128.8*	23.1	4.0	+
COc1cc(OC)c(S(=O)(=O)Nc2ccccc2NC(=O)CN2CCOCC2)cc1NC(C)=O	2.0	8.4	9.2	21.8	1.1	-11.6	x
O=C(Nc1nc2ccsc2c(=O)s1)c1ccco1	x	-21.9	19.2	64.7*	17.4	5.8	i
N=C1S/C(=C\c2ccc(-c3cccc(Cl)c3)o2)C(=O)N1c1nccs1	0.0	90.6*	3.0	50.8*	87.6*	74.2*[fluorescence artefact?]	i
Cc1ccc2c(c1)N/C(=C(\C=C(/Cl)[N+](=O)[O-])[N+](=O)[O-])N2	0.0	10.2	-4.6	25.4	59.4*	22.7	x
O=C1c2ccccc2C(=O)N1CCSc1ncn[nH]1	-4.0	3.1	15.2	8.7	20.7	0.2	x
COc1cc(C)c(S(=O)(=O)n2ccc(C)n2)cc1C	-1.0	-8.4	x	9.5	-13.5	2.4	x
N#Cc1c(NC2CCCCC2)nc(-c2ccco2)c2c1CCCC2	0.0	1.4	x	0.5	-4.0	-14.3	x
NC(=O)c1ccsc1NC(=O)C1CC1	x	-36.9	25.6	74.7*	6.1	2.2	+
COc1cc(-c2cc(=O)c3c(O)c(OC)c(OC)cc3o2)cc(OC)c1O	x	-65.5	24.6	98.4*	-11.0	2.1	+
CC(C)(C)n1nnnc1C(c1cccnc1)N1CCN(C2CCCCC2)CC1 (stereo not drawn)	-1.0	-10.4	x	-0.1	-10.1	-3.3	x
COc1ccc(/C=N/n2c(C)nc3c([nH]c4ccccc43)c2=O)cc1CN1CCCC(C)(C)C1	x	-16.1	27.2	55.6*	15.7	-5.4	i
CCOc1ccccc1C(=O)Nc1ccc2nc(N3CCN(c4ncccn4)CC3)cc(C)c2c1	x	x	x	63.8*	x	x	+
CC(C)C[C@H](CO)Nc1nc(Nc2cccc(Cl)c2)c2ncn(C(C)C)c2n1	x	-25.3	16.0	105.8*	-12.7	-5.7	+
Cc1cc2c(s1)c1cnn(CC(=O)NCCc3ccccc3)c(=O)c1n2C	0.0	9.8	x	75.9*	-82.7	28.0	i
CC(=O)Nc1sc(-c2ccc(Cl)cc2)nc1-c1ccccc1	x	-4.6	21.8	13.1	-8.6	2.5	x
Cc1ccc(C(c2nnnn2CC2CCCO2)N2CCN(C(=O)c3ccco3)CC2)cc1 (stereo not drawn)	0.0	-1.6	x	-0.7	3.3	-1.0	x
Cc1ccc2nc(SCC(=O)N3CCN(C(=O)c4ccco4)CC3)[nH]c2c1	-5.0	-5.9	5.6	3.2	7.8	-4.3	x
Cc1noc(NC(=O)c2ccccc2C(F)(F)F)c1C#N	-1.0	46.6	16.4	24.8	22.7	60.8	x
CCn1c(=O)c(=O)[nH]c2cc(C(=O)NC3CCCC3)ccc21	0.0	-10.3	9.3	-10.1	17.2	2.4	x
O=C(Nc1ccccc1[N+](=O)[O-])c1cc2ccccc2nc1Cl	x	-17.3	19.7	12.7	23.8	5.3	x
OCCN1CCN(C(=S)NCCc2ccccc2)CC1	-4.0	-25.3	x	-0.3	0.5	-16.1	x
